Assay results: ChEMBL document CHEMBL3297699, “Synthesis of novel fluoro analogues of MKC442 as microbicides” (J Med Chem, 2014)

What was measured:
[1] = system: Human immunodeficiency virus 1; assay: Ratio of EC50 for MDR-resistant HIV1 harboring 41L, 74V, 106A, 215Y mutant to EC50 for wild type HIV1 3B; type: functional
[2] = system: Human immunodeficiency virus 1; assay: Antiviral activity against efavirenz-resistant HIV1 harboring RT 100I, 103R, 179D, 225H mutant infected in human MT4 cells assessed as inhibition of virus-induced cytopathogenicity after 4 days by MTT assay; type: functional, organism-based; details: Human immunodeficiency virus 1, MT4
How it was run: (§1)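 MT-4 cells grown at 37 °C, 5% CO2 in RPMI-1640 with 10% FCS, penicillin and streptomycin. Compounds taken up in DMSO at […] (stock), then diluted in medium. 1 × 10^4 cells per well with serial compound dilutions, then HIV-1 inoculum sized to give complete cytopathogenicity by day 4. Viability read by MTT. […] Mean of three independent determinations.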

[3] = system: Human immunodeficiency virus 1; assay: Antiviral activity against zidovudine-resistant HIV1 harboring RT 67N, 70R, 215F, 219Q mutant infected in human MT4 cells assessed as inhibition of virus-induced cytopathogenicity after 4 days by MTT assay; type: functional, organism-based; details: Human immunodeficiency virus 1, MT4, 96 h; how it was run: as §1
[4] = system: Human immunodeficiency virus 1; assay: Antiviral activity against HIV1 MP582 infected in human dendritic cells assessed as inhibition of p24 production; details: Human immunodeficiency virus 1, MP582, dendritic cells
[5] = system: Human immunodeficiency virus 1; assay: Antiviral activity against HIV1 MP411 infected in human dendritic cells assessed as inhibition of p24 in supernatants; details: Human immunodeficiency virus 1, MP411, dendritic cells
[6] = system: Human immunodeficiency virus 1; assay: Antiviral activity against […] HIV1 harboring 103N, 181C mutant infected in human MT4 cells assessed as inhibition of virus-induced cytopathogenicity after 4 days by MTT assay; type: functional, organism-based; details: Human immunodeficiency virus 1, MT4, 96 h; how it was run: as §1
[7] = system: Human immunodeficiency virus 1; assay: Ratio of EC50 for zidovudine-resistant HIV1 harboring RT 67N, 70R, 215F, 219Q mutant to EC50 for wild type HIV1 3B; type: functional
[8] = system: Human immunodeficiency virus 1; assay: Ratio of EC50 for saquinavir-resistant HIV1 to EC50 for wild type HIV1 3B; type: functional
[9] = Cytotoxicity against human MT4 cells after 40 days by MTT assay; type: cell-based
How it was run: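 Mock-infected MT-4 cells at 1 × 10^5 cells/mL, 37 °C, with various compound concentrations for 40 days. One-tenth of the culture is moved every 3−4 days into fresh drug-containing medium at low density to keep growth exponential. Viability is read by MTT at each passage. The value is the maximum concentration still allowing exponential proliferation, as the mean of three determinations.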

[10] = system: Human immunodeficiency virus 1; assay: Antiviral activity against saquinavir-resistant HIV1 infected in human MT4 cells assessed as inhibition of virus-induced cytopathogenicity after 4 days by MTT assay; type: functional, organism-based; details: Human immunodeficiency virus 1, MT4, 96 h; how it was run: as §1
[11] = system: Human immunodeficiency virus 1; assay: Antiviral activity against 6-[(3,5-Dimethylphenyl)fluoromethyl]-5-ethyl-1-{[[4-(3-hydroxyprop-1-ynyl)benzyl]oxy]methyl}pyrimidine-2,4(1H,3H)-dione-resistant HIV1 harboring RT 106I, 181C mutant infected in human MT4 cells assessed as inhibition of virus-induced cytopathogenicity after 4 days by MTT assay; type: functional, organism-based; details: Human immunodeficiency virus 1, MT4; how it was run: as §1
[12] = system: Human immunodeficiency virus 1; assay: Ratio of EC50 for efavirenz-resistant HIV1 harboring RT 100I, 103R, 179D, 225H mutant to EC50 for wild type HIV1 3B; type: functional
[13] = system: Human immunodeficiency virus 1; assay: Antiviral activity against MC1220-resistant HIV1 harboring RT 100I, 179D, 181C mutant infected in human MT4 cells assessed as inhibition of virus-induced cytopathogenicity after 4 days by MTT assay; type: functional, organism-based; details: Human immunodeficiency virus 1, MT4, 96 h; how it was run: as §1
[14] = system: Human immunodeficiency virus 1; assay: Antiviral activity against NRTI-resistant HIV1 MP1315 infected in human dendritic cells assessed as inhibition of p24 in supernatants; details: Human immunodeficiency virus 1, MP1315, dendritic cells
[15] = system: Human immunodeficiency virus 1; assay: Antiviral activity against wild type HIV1 3B infected in human MT4 cells assessed as inhibition of virus-induced cytopathogenicity after 4 days by MTT assay; type: functional, organism-based; details: Human immunodeficiency virus 1, 3B, MT4, 96 h; how it was run: as §1
[16] = system: Human immunodeficiency virus 1; assay: Antiviral activity against HIV1 infected in human MT4 cells assessed as lowest compound concentration required to irreversibly knock out vial multiplication treated by chronic treatment measured after 40 days by MTT assay; type: functional
How it was run: (§2)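 HIV-1-infected MT-4 cells at high MOI (5−10 CCID50/cell) in 40-day assays. Compound is given continuously (chronic), for only the first 4 h after infection, or for 4 h immediately before infection. Cells are resuspended at 10^5 cells/mL every 4 days. The value is the lowest concentration that irreversibly knocks out HIV-1 multiplication, as the mean of three independent determinations.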

[17] = system: Human immunodeficiency virus 1; assay: Antiviral activity against […] HIV1 harboring Y181C mutant infected in human MT4 cells assessed as inhibition of virus-induced cytopathogenicity after 4 days by MTT assay; type: functional, organism-based; details: Human immunodeficiency virus 1, MT4, 96 h; how it was run: as §1
[18] = system: Human immunodeficiency virus 1; assay: Antiviral activity against HIV1 CRF01 infected in human dendritic cells assessed as inhibition of p24 in supernatants; details: Human immunodeficiency virus 1, CRF01, dendritic cells
[19] = system: Human immunodeficiency virus 1; assay: Antiviral activity against HIV1 infected in human MT4 cells assessed as lowest compound concentration required to irreversibly knock out vial multiplication treated 4 hrs after infection measured after 40 days by MTT assay; type: functional; how it was run: as §2
[20] = system: Human immunodeficiency virus 1; assay: Antiviral activity against TMC125-resistant HIV1 harboring RT 109M, 138K, 190E mutant infected in human MT4 cells assessed as inhibition of virus-induced cytopathogenicity after 4 days by MTT assay; type: functional, organism-based; details: Human immunodeficiency virus 1, MT4, 96 h; how it was run: as §1
[21] = system: Human immunodeficiency virus 1; assay: Antiviral activity against HIV1 MP1308 infected in human dendritic cells assessed as inhibition of p24; details: Human immunodeficiency virus 1, MP1308, dendritic cells
[22] = system: Human immunodeficiency virus 1; assay: Antiviral activity against HIV1 W5269 infected in human dendritic cells assessed as inhibition of p24 production; details: Human immunodeficiency virus 1, W5269, dendritic cells
[23] = system: Human immunodeficiency virus 1; assay: Antiviral activity against TMC120-resistant HIV1 harboring RT 100I, 138G mutant infected in human MT4 cells assessed as inhibition of virus-induced cytopathogenicity after 4 days by MTT assay; type: functional, organism-based; details: Human immunodeficiency virus 1, MT4, 96 h; how it was run: as §1
[24] = system: Human immunodeficiency virus 1; assay: Antiviral activity against HIV1 MP634 infected in human dendritic cells assessed as inhibition of p24 in supernatants; details: Human immunodeficiency virus 1, MP634, dendritic cells
[25] = Cytotoxicity against human MT4 cells after 96 hrs by MTT assay; type: cell-based
How it was run: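 Serial compound dilutions (from DMSO stocks at […]) are added, then cells are held 96 h at 37 °C in humidified 5% CO2. Viability is read by MTT. The value is the concentration reducing proliferation by 50%, as the mean of three independent determinations, run in parallel with the antiviral assays.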

[26] = system: Human immunodeficiency virus 1; assay: Antiviral activity against HIV1 CRF02 infected in human dendritic cells assessed as inhibition of p24 in supernatants; details: Human immunodeficiency virus 1, CRF02, dendritic cells
[27] = system: Human immunodeficiency virus 1; assay: Ratio of MC1220 EC50 to compound EC50 for HIV1 MP634 infected in human cells
[28] = system: Human immunodeficiency virus 1; assay: Antiviral activity against HIV1 MP1033 infected in human dendritic cells assessed as inhibition of p24; details: Human immunodeficiency virus 1, MP1033, dendritic cells
[29] = system: Human immunodeficiency virus 1; assay: Antiviral activity against MDR-resistant HIV1 harboring 41L, 74V, 106A, 215Y mutant infected in human MT4 cells assessed as inhibition of virus-induced cytopathogenicity after 4 days by MTT assay; type: functional, organism-based; details: Human immunodeficiency virus 1, MT4, 96 h; how it was run: as §1
[30] = system: Human immunodeficiency virus 1; assay: Antiviral activity against HIV1 infected in human MT4 cells assessed as lowest compound concentration required to irreversibly knock out vial multiplication treated 4 hrs before infection measured after 40 days by MTT assay; type: functional; how it was run: as §2

SMILES: CCc1c(C(F)c2cc(C)cc(C)c2)n(COCc2ccc(C#CCO)cc2)c(=O)[nH]c1=O (stereo not given)
- Ratio EC50 [1]: 3.3
- EC50 [2]: 100 nM
- EC50 [3]: 10 nM
- EC99 [4]: 0.01 µM
- EC99 [5]: 0.01 µM
- EC50 [6]: 300 nM
- Ratio EC50 [7]: 1.7
- Ratio EC50 [8]: 3.3
- MNTC at 960 h [9]: 10 µM
- EC50 [10]: 20 nM
- EC50 [11]: 2000 nM
- Ratio EC50 [12]: >10
- EC50 [13]: 40 nM
- EC99 [14]: 0.0001 µM
- EC50 [15]: 6 nM
- Activity [16]: 0.5 µM
- EC50 [17]: 40 nM
- EC99 [18]: 0.01 µM
- Activity [19]: >20 µM
- EC50 [20]: 900 nM
- EC99 [21]: 0.01 µM
- EC99 [22]: 0.01 µM
- EC50 [23]: 10 nM
- EC99 [24]: 0.01 µM
- CC50 at 96 h [25]: 37000 nM
- EC99 [26]: 0.1 µM
- Ratio EC50 [27]: 10
- EC99 [28]: 0.01 µM
- EC50 [29]: 20 nM
- Activity [30]: >20 µM

SMILES: Cc1c(C(C)c2c(F)cccc2F)nc(N(C)C)[nH]c1=O (stereo not given)
- EC50 [2]: 2000 nM
- EC50 [3]: 4 nM
- EC99 [4]: 0.001 µM
- EC99 [5]: 0.01 µM
- EC50 [6]: > 20000 nM
- MNTC at 960 h [9]: 30 µM
- EC50 [10]: 10 nM
- EC50 [11]: 700 nM
- EC50 [13]: 3000 nM
- EC99 [14]: ≤ 0.0001 µM
- EC50 [15]: 2 nM
- Activity [16]: <0.1 µM
- EC50 [17]: 800 nM
- EC99 [18]: 0.001 µM
- Activity [19]: <5 µM
- EC50 [20]: 3000 nM
- EC99 [21]: 0.01 µM
- EC99 [22]: 0.01 µM
- EC50 [23]: 2000 nM
- EC99 [24]: 0.1 µM
- CC50 at 96 h [25]: ≥ 100000 nM
- EC99 [26]: 0.01 µM
- EC99 [28]: 0.01 µM
- EC50 [29]: 10 nM
- Activity [30]: <5 µM
